Rows were chosen to be rich in hits. Some 3.7% of all compounds tested hit in one or more screens of this group.
KCNQ1 pot – potentiators or activators of human KCNQ1 potassium channel; hit rate 0.35% among 310,000; CHO-K1 KCNQ1, thallium flux FluxOR fluorescence; hits give high values; P51787; B-score at 10 µM;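 active = fluorescence ratio B-score, a plate-corrected score, at least three library SD, with initial intensity B-score within 5 SD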
Target sequence (P51787 whole entry, looked up): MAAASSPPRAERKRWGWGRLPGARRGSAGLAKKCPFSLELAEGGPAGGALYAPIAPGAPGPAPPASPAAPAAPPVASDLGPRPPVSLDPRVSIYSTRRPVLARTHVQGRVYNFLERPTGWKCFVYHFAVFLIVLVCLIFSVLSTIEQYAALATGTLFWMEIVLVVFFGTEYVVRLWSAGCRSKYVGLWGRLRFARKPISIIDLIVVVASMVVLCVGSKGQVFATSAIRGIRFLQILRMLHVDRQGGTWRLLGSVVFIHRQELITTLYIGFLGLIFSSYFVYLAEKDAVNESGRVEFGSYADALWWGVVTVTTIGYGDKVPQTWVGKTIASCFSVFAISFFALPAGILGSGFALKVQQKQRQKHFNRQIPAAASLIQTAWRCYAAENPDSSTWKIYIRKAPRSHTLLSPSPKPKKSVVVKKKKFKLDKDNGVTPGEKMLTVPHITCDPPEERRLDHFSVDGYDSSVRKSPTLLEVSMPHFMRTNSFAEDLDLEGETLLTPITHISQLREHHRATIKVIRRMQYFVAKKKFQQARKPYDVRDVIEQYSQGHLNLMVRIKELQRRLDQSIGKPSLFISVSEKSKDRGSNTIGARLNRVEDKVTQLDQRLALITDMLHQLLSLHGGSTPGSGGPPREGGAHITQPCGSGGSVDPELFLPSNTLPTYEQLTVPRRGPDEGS
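Assay system: stable KCNQ1 CHO-K1 line; medium: assay buffer, equal DMSO in all wells; timing: 90 min dye loading and 20 min compound exposure, both at room temperature; technique: kinetic FluxOR thallium fluorescence, 10-s 1-Hz baseline, 110-s post-stimulus read; read-out basis: B score of baseline-normalized fluorescence ratio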
KCNK3 inh – human KCNK3 channel inhibition, primary screen. B-score at 10 µM. O14649. CHO-KCNK3 thallium flux, FluxOR fluorescence; hits give low values. hit rate 0.84% among 340,000. AID 602410;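 active = B-score under library mean minus 4 SD, starting fluorescence ratio at most library mean plus 5 SD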;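 also: more negative B-score means stronger inhibition of thallium flux through KCNK3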
KCNK9 inh – blocks the human KCNK9 two-pore domain potassium channel; HEK293 KCNK9, FluxOR thallium flux fluorescence; hits give low values; Q9NPC2; hit rate 1.2% among 310,000; B-score at 10 µM;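 active = ratio B-score over 3 SD below the library mean, with starting fluorescence within 5 SD of its mean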;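 also: negative B-score means less thallium flux so channel inhibition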
KCNQ1 inh – blocks the human KCNQ1 potassium channel; CHO-K1 KCNQ1, FluxOR thallium flux fluorescence; hits give high values; AID 2642; B-score at 10 µM; hit rate 1.3% among 310,000;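 active = compounds whose thallium flux B-score, printed positive for inhibition, exceeds three library SD while starting fluorescence stays within three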;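 also: channel opened by potassium depolarization with thallium stimulus after 20 min compound exposure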
hERG protect – hERG (human) protection from proarrhythmic block; Q12809; CHO-hERG, FluxOR thallium flux, dofetilide IC70 present; activation (rescue from dofetilide block), less the hit threshold, % at 10 µM; hit rate 0.51% among 310,000; AID 1511;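 active = activation above the mean of controls blocked by dofetilide plus 5 SD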;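 also: thallium influx through hERG after potassium depolarization seen as dye fluorescence rise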
Kir21 block – blocks the mouse Kir2.1 inward-rectifier potassium channel; P35561; HEK293-Kir2.1, FluxOR thallium flux fluorescence; hits give low values; B-score at 10 µM; hit rate 0.85% among 310,000; AID 1672;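 active = fluorescence ratio B-score at or below minus 3 SD of library scores, with starting-brightness B-score within 2 SD, cut at about -4.2 in these data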;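 also: channel flux triggered by added potassium and thallium sulfate stimulus; B-score of peak minus minimum fluorescence over baseline after thallium stimulus; more negative B-score means stronger Kir2.1 block with less thallium influx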
KCNK9 inh conf – human KCNK9 inhibitor confirmation; inhibition, % at 10 µM; HEK293 KCNK9 cells, FluxOR thallium flux fluorescence; hit rate 43% among 4,900; shares compounds with KCNK9 inh; AID 492992;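 active = thallium signal inhibited by more than 5 SD of the compound-free buffer control wells, on both duplicate plates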
Kir2-1 spec – tests whether KCNK9 modulators also affect mouse Kir2.1; shares compounds with KCNK9 inh; Kir2.1 cells, FluxOR thallium flux fluorescence; inhibition, % at 10 µM; hit rate 4% among 4,900;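 active = thallium signal drop more than 5 SD beyond the mean of the no-compound control wells, seen in both duplicate plates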;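 also: signal is fluorescence rise after thallium addition divided by baseline fluorescence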
KCNK9 uninduced – non-induced cell nonspecific activity of KCNK9 modulators; shares compounds with KCNK9 inh; non-induced KCNK9-HEK293, FluxOR thallium flux; inhibition, % at 10 µM; hit rate 40% among 4,900;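 active = thallium signal drop beyond 5 SD of the untreated control mean, on both duplicate plates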
Each line names hits and unclear results; the compound was inactive in the other large screens (follow-up assays come after a bar, where shown).

COc1cc(COc2ccc3c(C)c(Cc4ccccc4)c(=O)oc3c2)cc(OC)c1OC	none | KCNK9 inh conf inactive | Kir2-1 spec inactive | KCNK9 uninduced inactive
CCCCn1nnnc1SCC(=O)c1cc(Cl)ccc1OC	none
COc1cc(/C=C(\NC(=O)c2ccccc2)C(=O)Nc2nccs2)ccc1OC(C)=O	none
CCC1CCc2sc(C(=O)NCC(c3ccccc3OC)N3CCCC3)cc2C1 (stereo not drawn)	none (no result: KCNQ1 pot, KCNK9 inh, KCNQ1 inh, hERG protect, Kir21 block)
CC(C)Cc1ccc(C(C)C(=O)OCC(=O)c2c[nH]c3ccccc23)cc1 (stereo not drawn)	KCNK9 inh -10.2 | KCNK9 inh conf 24.5% | Kir2-1 spec inactive | KCNK9 uninduced 41.5%
O=C(CCc1ccc(CCC(=O)c2cccs2)s1)c1cccs1	KCNK9 inh -11 | KCNK9 inh conf 57% | Kir2-1 spec inactive | KCNK9 uninduced 38%
COCC(=O)Nc1ccc2c(c1)OCC(=O)N2Cc1ccc(C)cc1	none
COc1ccc(CSCC(=O)Nc2ccc(S(=O)(=O)N3CCCCCC3)cc2)cc1	none | KCNK9 inh conf inactive | Kir2-1 spec inactive | KCNK9 uninduced inactive
Oc1ccccc1N1CCN(C(c2ccccc2)c2ccccc2)CC1	none
C[n+]1c2n(c3ccccc31)N=C(c1cc(C(C)(C)C)c(O)c(C(C)(C)C)c1)CS2	KCNK3 inh -12.8, KCNK9 inh -19.5, KCNQ1 inh 7, Kir21 block -7.81 | KCNK9 inh conf 76.5% | Kir2-1 spec 46.5% | KCNK9 uninduced 31.5%
CC1CC(C)CN(C2CCCCC2NS(=O)(=O)c2ccc(Cl)cc2)C1 (stereo not drawn)	none
CCc1ccc(-c2nn(-c3ccccc3)cc2C2SCC(=O)N2Cc2ccco2)cc1 (stereo not drawn)	none | KCNK9 inh conf inactive | Kir2-1 spec inactive | KCNK9 uninduced inactive
CN(CC(=O)Nc1ccc(F)cc1)C(=O)CN1C(=O)NC2(CCCc3ccccc32)C1=O (stereo not drawn)	none
Cc1ccc(S(=O)(=O)Oc2ccc(/C=C3\C(=N)N4N=C(S(C)(=O)=O)SC4=NC3=O)cc2)cc1	none | KCNK9 inh conf inactive | Kir2-1 spec inactive | KCNK9 uninduced inactive
Cc1ccc(C(=O)O[C@H](C(=O)O)[C@H](OC(=O)c2ccc(C)cc2)C(=O)O)cc1	none
O=C(c1ccc2ccccc2c1)C1CCCN(C(=O)c2noc3c2CCCC3)C1 (stereo not drawn)	none | KCNK9 inh conf inactive | Kir2-1 spec inactive | KCNK9 uninduced inactive
Cc1ccc2oc(-c3cccc(NC(=S)NC(=O)/C=C/c4ccco4)c3)nc2c1	none | KCNK9 inh conf inactive | Kir2-1 spec inactive | KCNK9 uninduced inactive
CCOC(=O)c1ccc(N2CCCCC2)c(NS(=O)(=O)c2cccc(C(F)(F)F)c2)c1	KCNK9 inh -11 | KCNK9 inh conf 56% | Kir2-1 spec inactive | KCNK9 uninduced 34%
O=C(CO/N=C/c1ccccc1OC(F)F)N1CCc2ccccc21	none
O=C(O)C(Cc1ccccc1)N1C(=O)/C(=C/c2ccccc2)SC1=S (stereo not drawn)	none | KCNK9 inh conf inactive | Kir2-1 spec inactive | KCNK9 uninduced inactive
CCOc1cc(S(=O)(=O)Nc2ccc(CC)cc2)ccc1Cl	none | KCNK9 inh conf inactive | Kir2-1 spec inactive | KCNK9 uninduced inactive
CCc1ccc(/C=C2\SC(=S)N(CCCC(=O)Nc3ccccc3C(=O)O)C2=O)cc1	none | KCNK9 inh conf inactive | Kir2-1 spec inactive | KCNK9 uninduced inactive
Clc1cccc(CN2CCN(Cc3nc(CCc4ccccc4)no3)CC2)c1	none | KCNK9 inh conf inactive | Kir2-1 spec inactive | KCNK9 uninduced inactive
CCOC(=O)C(Cc1ccccc1)C(=O)Nc1ccc(NC(=O)C(Cc2ccccc2)C(=O)OCC)cc1 (stereo not drawn)	none
CCc1ccccc1NC(=O)CNC(=O)c1ccc(-n2cncn2)c([N+](=O)[O-])c1	none
Cc1cc(=O)oc2cc(O)cc(OCc3ccccc3)c12	none (no result: KCNQ1 pot, KCNK9 inh, KCNQ1 inh, hERG protect, Kir21 block)
Cc1cc(C)cc(SCc2noc(C(=O)NCCC(C)C)c2C(=O)NCCC(C)C)c1	none | KCNK9 inh conf inactive | Kir2-1 spec inactive | KCNK9 uninduced inactive
COc1ccc(CCC(=O)OCC(=O)NCc2ccc(OC)c(OC)c2)cc1OC	none (no result: KCNQ1 pot, KCNK9 inh, KCNQ1 inh, hERG protect, Kir21 block)
Cc1onc(-c2ccccc2Cl)c1C(=O)NC(=S)Nc1ccccc1F	none
Cc1ccc(S(=O)(=O)n2nc(OC(=O)c3c(F)cccc3Cl)cc2N)cc1	KCNK9 inh -20 | KCNK9 inh conf 61% | Kir2-1 spec inactive | KCNK9 uninduced 36%
O=C(c1ccco1)N1CCN(C(=S)NCc2ccc(F)cc2)CC1	none
NC(=O)C1CCN(C(=O)c2ccc(NS(=O)(=O)c3ccc(F)c(F)c3)cc2)CC1	none (no result: KCNQ1 pot, KCNK9 inh, KCNQ1 inh, hERG protect, Kir21 block)
Clc1cccc(NCc2nnc(SCc3ccc(Cl)cc3Cl)o2)c1	none | KCNK9 inh conf inactive | Kir2-1 spec inactive | KCNK9 uninduced 31.5%
Brc1ccc(-c2noc(COc3ccc4c(c3)CCC4)n2)o1	none | KCNK9 inh conf inactive | Kir2-1 spec inactive | KCNK9 uninduced inactive
COC(=O)c1sc(NC(=O)CSc2n[nH]c(N)n2)c(C(=O)OC)c1C	none
CCc1ccc(/C=C2\SC(=S)N(CCCC(=O)Nc3ccc(C(=O)O)cc3)C2=O)cc1	none | KCNK9 inh conf inactive | Kir2-1 spec inactive | KCNK9 uninduced inactive
Cc1sc2ncnc(SCc3ccc(C(=O)O)cc3)c2c1C	none
COc1cc(N2CCCC2)c(OC)cc1/C=C(/C#N)c1cccc(F)c1	KCNK3 inh -10, KCNK9 inh -12, KCNQ1 inh 7 | KCNK9 inh conf 61% | Kir2-1 spec 35% | KCNK9 uninduced 50%
Cc1cc(C)cc(NC(=O)c2cc(C)n(Cc3cccs3)c2C)c1	none
C#CCOc1ccccc1/C=N/NC(=O)c1ccccc1OCc1ccccc1	KCNK9 inh -9.6 | KCNK9 inh conf 30% | Kir2-1 spec inactive | KCNK9 uninduced 41%
COc1ccc(Cn2nc(C)n(N(C)c3ncc(C(F)(F)F)cc3Cl)c2=O)cc1	none | KCNK9 inh conf inactive | Kir2-1 spec inactive | KCNK9 uninduced inactive
COc1ccc(NC2CCCN(C(=O)c3cccc(N(C)C)c3)C2)cc1 (stereo not drawn)	none | KCNK9 inh conf inactive | Kir2-1 spec inactive | KCNK9 uninduced inactive
O=C(c1ccc2c(c1)OCO2)C1CCCN(C(=O)c2cnn(Cc3ccccc3)c2)C1 (stereo not drawn)	none | KCNK9 inh conf inactive | Kir2-1 spec inactive | KCNK9 uninduced inactive
CCOc1ccc(CCNC(=O)c2nccnc2C(=O)O)cc1OCC	none
COc1cc2c(cc1OC)C(=O)CCC2	none (no result: KCNQ1 pot, KCNK9 inh, KCNQ1 inh, hERG protect, Kir21 block)
